According to ChEMBL document CHEMBL1140666, “Synthesis and evaluation of alpha,beta-unsaturated alpha-aryl-substituted fosmidomycin analogues as DXR inhibitors” (Bioorg Med Chem Lett, 2007):

Assay: Inhibition of Escherichia coli DXR
Outline: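 Recombinant E. coli DXR was used. Conversion of substrate DOXP to MEP was followed through the reaction's NADPH dependence, and IC50 was derived from this.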
For O=CN(O)CCC(c1ccc(Cl)c(Cl)c1)P(=O)(O)O (configuration not stated), the IC50 was 0.059 µM.
Work on CC(=O)N(O)C/C=C(/c1ccccc1)P(=O)(O)O yielded an IC50 greater than 30 µM.
CC(=O)N(O)C/C=C(/c1cccc([N+](=O)[O-])c1)P(=O)(O)O gave an IC50 greater than 30 µM.
With CC(=O)N(O)C/C=C(/c1ccc([N+](=O)[O-])cc1)P(=O)(O)O the IC50 was 34 µM.
Compound CC(=O)N(O)C/C=C(/c1ccsc1)P(=O)(O)O has an IC50 greater than 30 µM.
CC(=O)N(O)C/C=C(\c1ccccc1)P(=O)(O)O gave an IC50 of 5.7 µM.
In the case of CC(=O)N(O)C/C=C(\c1ccc(C#N)cc1)P(=O)(O)O, the IC50 is reported as 16 µM.
CC(=O)N(O)C/C=C(\Br)P(=O)(O)O gave an IC50 of 0.45 µM.
In the case of CC(=O)N(O)C/C=C(\c1ccc(Cl)c(Cl)c1)P(=O)(O)O, the IC50 is reported as 5.5 µM.
Compound CC(=O)N(O)C/C=C(/c1cccs1)P(=O)(O)O has an IC50 of 42 µM.
O=CN(O)CCCP(=O)(O)O [FOSMIDOMYCIN] showed an IC50 of 0.034 µM.
In the case of CC(=O)N(O)CCCP(=O)(O)O [FR-900098], the IC50 is reported as 0.032 µM.
